In ChEMBL document CHEMBL4219177, “Synthesis and evaluation of the antibacterial activities of aryl substituted dihydrotriazine derivatives” (Bioorg Med Chem Lett, 2018):
Converted amounts (≈) assume the structure as drawn.

Key:
Staphylococcus aureus [1] = test: Antibacterial activity against quinolone-resistant Staphylococcus aureus isolate CCARM 3505 after 24 hrs by two-fold serial dilution method; type: functional; details: isolate CCARM 3505, 24 h
Outline: (§1)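 Broth microdilution MIC. Bacteria were grown to mid-log phase in Mueller-Hinton broth, diluted 1000-fold, and inoculated at 10^5 CFU/mL. Compounds in DMSO (final ≤0.05%) were tested as two-fold serial dilutions from 64 to 0.25. Plates were incubated 24 h at 37 °C and growth read as absorbance at 650 nm. MIC = concentration completely inhibiting growth. Experiments were run three times.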

Streptococcus mutans = test: Antibacterial activity against Streptococcus mutans 3289 after 24 hrs by two-fold serial dilution method; type: functional; details: Streptococcus mutans, 3289, 24 h
Candida albicans = test: Antifungal activity against Candida albicans 7535 after 24 hrs by two-fold serial dilution method; type: functional; details: Candida albicans, 7535, 24 h
Pseudomonas aeruginosa = test: Antibacterial activity against Pseudomonas aeruginosa 2742 after 24 hrs by two-fold serial dilution method; type: functional; details: Pseudomonas aeruginosa, 2742, 24 h
Outline: (§2)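 Bacteria grown to mid-log phase in Mueller-Hinton broth, diluted 1000-fold, and inoculated at 10^5 CFU/mL. Compounds were dissolved in DMSO (final ≤0.05%) and two-fold serially diluted. MIC was the lowest concentration giving complete growth inhibition after 24 h at 37 °C, with growth read as absorbance at 650 nm. Each experiment was run three times.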

Staphylococcus aureus [2] = test: Antibacterial activity against Staphylococcus aureus 4220 after 24 hrs by two-fold serial dilution method; type: functional; details: RN4220, 24 h; outline: as §1
Staphylococcus aureus [3] = test: Antibacterial activity against methicillin-resistant Staphylococcus aureus isolate CCARM 3167 after 24 hrs by two-fold serial dilution method; type: functional; details: isolate CCARM 3167, 24 h
Escherichia coli = test: Antibacterial activity against Escherichia coli 1924 after 24 hrs by two-fold serial dilution method; type: functional; details: Escherichia coli, 1924, 24 h; outline: as §2
Salmonella typhimurium = test: Antibacterial activity against Salmonella typhimurium 2421 after 24 hrs by two-fold serial dilution method; type: functional, Salmonella enterica subsp. enterica serovar Typhimurium; details: Salmonella enterica, 2421, 24 h; outline: as §2
L02 = test: Cytotoxicity against human L02 cells assessed as growth inhibition after 24 hrs by MTT assay; type: cell-based; details: L02, 24 h

SMILES | MIC (Staphylococcus aureus [1]) [µg/mL] | MIC (Streptococcus mutans) [µg/mL] | MIC (Candida albicans) [µg/mL] | MIC (Pseudomonas aeruginosa) [µg/mL] | MIC (Staphylococcus aureus [2]) | MIC (Staphylococcus aureus [3]) | MIC (Escherichia coli) [µg/mL] | MIC (Salmonella typhimurium) [µg/mL] | IC50 (L02) [µM]
CN(C)C1=NC(c2ccc3cc(OCc4ccccc4F)ccc3c2)N=C(N)N1 (configuration not stated) | 4 (≈ 10.2 µM) | 4 (≈ 10.2 µM) | 4 (≈ 10.2 µM) | 64 (≈ 163 µM) | 2 µg/mL | 2 µg/mL | 4 (≈ 10.2 µM) | 64 (≈ 163 µM) | 
Cc1ccc(C(=O)/C=C/c2ccc(C3N=C(N)NC(N(C)C)=N3)cc2)c(C)c1 (configuration not stated) | 32 (≈ 85.2 µM) | 32 (≈ 85.2 µM) | 32 (≈ 85.2 µM) | > 64 | 32 µg/mL | 32 µg/mL | 32 (≈ 85.2 µM) | > 64 | 
CN(C)C1=NC(c2ccc(/C=C/C(=O)c3ccc(F)cc3)cc2)N=C(N)N1 (configuration not stated) | 32 (≈ 87.6 µM) | 16 (≈ 43.8 µM) | 32 (≈ 87.6 µM) | > 64 | 32 µg/mL | 32 µg/mL | 32 (≈ 87.6 µM) | > 64 | 
CN(C)C1=NC(c2ccc3cc(OCc4ccc(Br)cc4)ccc3c2)N=C(N)N1 (configuration not stated) | 1 (≈ 2.21 µM) | 1 (≈ 2.21 µM) | 1 (≈ 2.21 µM) | 64 (≈ 141 µM) | 1 µg/mL | 1 µg/mL | 1 (≈ 2.21 µM) | 64 (≈ 141 µM) | 
COc1c(N2CCNC(C)C2)c(F)cc2c(=O)c(C(=O)O)cn(C3CC3)c12 (configuration not stated) [GATIFLOXACIN] | 8 (≈ 21.3 µM) | 0.25 (≈ 0.666 µM) | 0.5 (≈ 1.33 µM) | 1 (≈ 2.66 µM) | 0.25 µg/mL | 2 µg/mL | 2 (≈ 5.33 µM) |  | 
CN(C)C1=NC(c2ccc3cc(OCc4ccccc4Cl)ccc3c2)N=C(N)N1 (configuration not stated) | 1 (≈ 2.45 µM) | 2 (≈ 4.9 µM) | 1 (≈ 2.45 µM) | 64 (≈ 157 µM) | 2 µg/mL | 1 µg/mL | 1 (≈ 2.45 µM) | 64 (≈ 157 µM) | 
CN(C)C1=NC(c2ccc3cc(OCc4cccc(Cl)c4)ccc3c2)N=C(N)N1 (configuration not stated) | 1 (≈ 2.45 µM) | 2 (≈ 4.9 µM) | 1 (≈ 2.45 µM) | 64 (≈ 157 µM) | 2 µg/mL | 1 µg/mL | 1 (≈ 2.45 µM) | 64 (≈ 157 µM) | 
CN(C)C1=NC(c2ccc3cc(OCC(=O)c4ccc(Br)cc4)ccc3c2)N=C(N)N1 (configuration not stated) | 4 (≈ 8.33 µM) | 8 (≈ 16.7 µM) | 16 (≈ 33.3 µM) | 64 (≈ 133 µM) | 16.7 µM | 8.35 µM | 8 (≈ 16.7 µM) | 64 (≈ 133 µM) | 58.7
CN(C)C1=NC(c2ccc3cc(OCc4ccccc4)ccc3c2)N=C(N)N1 (configuration not stated) | 8 (≈ 21.4 µM) | 8 (≈ 21.4 µM) | 8 (≈ 21.4 µM) | > 64 | 16 µg/mL | 8 µg/mL | 8 (≈ 21.4 µM) | > 64 | 
OC(Cn1cncn1)(Cn1cncn1)c1ccc(F)cc1F [FLUCONAZOLE] |  | 1 (≈ 3.27 µM) |  |  |  |  |  |  | 
CN(C)C1=NC(c2ccc(/C=C/C(=O)c3ccc(Br)cc3)cc2)N=C(N)N1 (configuration not stated) | 8 (≈ 18.8 µM) | 16 (≈ 37.5 µM) | 16 (≈ 37.5 µM) | > 64 | 16 µg/mL | 8 µg/mL | 16 (≈ 37.5 µM) | > 64 | 
CN(C)C1=NC(c2ccc(OCc3ccccc3)cc2)N=C(N)N1 (configuration not stated) | 32 (≈ 98.9 µM) | 32 (≈ 98.9 µM) | 32 (≈ 98.9 µM) | > 64 | 64 µg/mL | 32 µg/mL | 32 (≈ 98.9 µM) | > 64 | 
COc1cccc(C(=O)/C=C/c2ccc(C3N=C(N)NC(N(C)C)=N3)cc2)c1 (configuration not stated) | 16 (≈ 42.4 µM) | 16 (≈ 42.4 µM) | 16 (≈ 42.4 µM) | > 64 | 32 µg/mL | 16 µg/mL | 16 (≈ 42.4 µM) | > 64 | 
